Source: ChEMBL document CHEMBL1275275, “Preparation of new polycyclic compounds derived from benzofurans and furochromones. An approach to novel 1,2,3-thia-, and selena-diazolofurochromones of anticipated antitumor activities” (Eur J Med Chem, 2010)
Converted amounts (≈) assume the structure as drawn.

How the values were obtained:
Assay type in all cases: functional, cell-based; call rule not given here
[1] = tested on: MCF7; assay: Antitumor activity against human MCF7 cells
Procedure, shortened: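 Human MCF-7 breast carcinoma cells treated in vitro across a range of drug concentrations. Surviving fraction plotted against concentration to give survival curves. IC50 (µg/ml), the dose that reduces survival to 50%, read from these curves. Doxorubicin served as reference drug.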

[2] = tested on: HCT-116; assay: Antitumor activity against human HCT116 cells
Procedure, shortened: (§1)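 In vitro cytotoxicity against human carcinoma cell lines. Surviving fraction was plotted against drug concentration to give survival curves. IC50 was read from these curves as the dose reducing survival to 50%, in µg/ml.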

[3] = tested on: HeLa; assay: Antitumor activity against human HeLa cells; procedure, shortened: as §1
[4] = tested on: HepG2; assay: Antitumor activity against human HepG2 cells; procedure, shortened: as §1
[5] = Homo sapiens, MCF7, read-out: IC50

COc1c2c(cc3occc13)OC(C)(C)c1[se]nnc1-2 gave an IC50 [1, 5] of 5.56 µg/mL (≈ 16.6 µM), an IC50 [2] of 4.8 µg/mL (≈ 14.3 µM) and an IC50 [3] of 6.02 µg/mL (≈ 18 µM). The IC50 [4] was 11.5 µg/mL (≈ 34.3 µM).

Work on COc1c(C(/C=C(\C)N2CCCC2)=C2C(=O)c3ccccc3C2=O)c(O)cc2occc12 yielded an IC50 [1, 5] of 15.5 µg/mL (≈ 36.1 µM).

Work on COc1c2c(c(OC)c3occc13)OC(C)(C)c1[se]nnc1-2 yielded an IC50 [1, 5] of 15.8 µg/mL (≈ 43.3 µM), an IC50 [2] of 4.65 µg/mL (≈ 12.7 µM) and an IC50 [3] of 4.35 µg/mL (≈ 11.9 µM). It also gave an IC50 [4] of 15.9 µg/mL (≈ 43.5 µM).

COc1c2occc2c(OC)c2c(C=C(C)N3CCCC3)c(C#N)c(=N)oc12 gave an IC50 [1, 5] of 8.61 µg/mL (≈ 22.7 µM), an IC50 [2] of 4.8 µg/mL (≈ 12.7 µM) and an IC50 [3] of 5.11 µg/mL (≈ 13.5 µM). The IC50 [4] was 10.9 µg/mL (≈ 28.7 µM).

Compound COc1c2c(c(OC)c3occc13)OC1(CCCCC1)C/C2=N\NC(N)=O has an IC50 [1, 5] of 10.6 µg/mL (≈ 28.4 µM), an IC50 [2] of 4.04 µg/mL (≈ 10.8 µM) and an IC50 [3] of 4.19 µg/mL (≈ 11.2 µM). It also gave an IC50 [4] of 8.61 µg/mL (≈ 23.1 µM).

Work on COc1c2c(cc3occc13)OC(C)(C)C/C2=N\NC(N)=O yielded an IC50 [1, 5] of 10.9 µg/mL (≈ 35.9 µM).

CCC1(C)Oc2c(c(OC)c3ccoc3c2OC)-c2nn[se]c21 (stereo not drawn) showed an IC50 [1, 5] of 12.7 µg/mL (≈ 33.5 µM), an IC50 [2] of 8.92 µg/mL (≈ 23.5 µM) and an IC50 [3] of 6.02 µg/mL (≈ 15.9 µM). For the same compound, the IC50 [4] was 9.53 µg/mL (≈ 25.1 µM).

Compound COc1c(C(/C=C(\C)N2CCCC2)=C2C(=O)c3ccccc3C2=O)c(O)c(OC)c2occc12 has an IC50 [1, 5] of 13.2 µg/mL (≈ 28.7 µM).

CCC1(C)C/C(=N\NC(N)=O)c2c(c(OC)c3occc3c2OC)O1 (stereo not drawn) gave an IC50 [1, 5] of 13.9 µg/mL (≈ 40 µM).

COc1c2c(c(OC)c3occc13)OC1(CCCCC1)c1snnc1-2 was tested, and the IC50 [1, 5] was 14.9 µg/mL (≈ 41.6 µM).

COc1c2c(c(OC)c3occc13)OC1(CCCCC1)c1[se]nnc1-2 gave an IC50 [1, 5] of 15 µg/mL (≈ 37 µM), an IC50 [2] of 4.19 µg/mL (≈ 10.3 µM) and an IC50 [3] of 5.57 µg/mL (≈ 13.7 µM). For the same compound, the IC50 [4] was 9.53 µg/mL (≈ 23.5 µM).

Work on COc1c2c(cc3occc13)OC1(CCCCC1)c1snnc1-2 yielded an IC50 [1, 5] of 15.9 µg/mL (≈ 48.4 µM).

For COc1c2c(cc3occc13)OC1(CCCCC1)c1[se]nnc1-2, the IC50 [1, 5] was 16.5 µg/mL (≈ 44 µM), the IC50 [2] was 3.89 µg/mL (≈ 10.4 µM) and the IC50 [3] was 7.24 µg/mL (≈ 19.3 µM). The IC50 [4] was 14.6 µg/mL (≈ 38.9 µM).

COc1c2c(c(OC)c3occc13)OC(C)(C)C/C2=N\NC(N)=O showed an IC50 [1, 5] of 20.8 µg/mL (≈ 62.4 µM).

In the case of COc1c2occc2c(OC)c2c(C=C(C)N3CCCCC3)c(C#N)c(=N)oc12, the IC50 ([1]; mcf7) is reported as “Not Active”, the IC50 [2] is reported as 4.34 µg/mL (≈ 11 µM) and the IC50 [3] is reported as 4.8 µg/mL (≈ 12.2 µM). For the same compound, the IC50 [4] was 8.46 µg/mL (≈ 21.5 µM).

COc1c2c(cc3occc13)OC1(CCCCC1)C/C2=N\NC(N)=O was tested, and the IC50 [1, 5] was 14 µg/mL (≈ 40.8 µM).

Compound COc1cccc2c1C(=O)c1c(O)c3c(c(O)c1C2=O)C[C@@](O)(C(=O)CO)C[C@@H]3O[C@H]1C[C@H](N)[C@H](O)[C@H](C)O1 [DOXORUBICIN] has an IC50 [2] of 3.73 µg/mL (≈ 6.86 µM), an IC50 [3] of 4.19 µg/mL (≈ 7.71 µM) and an IC50 [4] of 3.73 µg/mL (≈ 6.86 µM).
